Screening data (PubChem)
iPSC survival up: hiPSC single-cell survival enhancement; survival enhancement, % at 20 µM; AID 602274; ATPlite luminescence; 100% = ROCK inhibitor wells, 0% = DMSO; 360,000 tested, 0.044% active; in the data active = survival enhancement above about 18%;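 note: cells exposed to compounds for 16 hours before the ATP read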
CendR NRP1 mod: modulators of CendR peptide binding to human neuropilin-1 | O14786 | inhibition, % at 25 µM | 360,000 tested, 0.85% active | FAM-RPARPAR peptide binding to NRP-1, fluorescence polarization;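 active = inhibition or corrected inhibition above about 18%, plus a signal ratio from 0.5 to 1.5, limit read from the data, passing the limit was not always enough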
Target sequence (O14786 whole entry, looked up): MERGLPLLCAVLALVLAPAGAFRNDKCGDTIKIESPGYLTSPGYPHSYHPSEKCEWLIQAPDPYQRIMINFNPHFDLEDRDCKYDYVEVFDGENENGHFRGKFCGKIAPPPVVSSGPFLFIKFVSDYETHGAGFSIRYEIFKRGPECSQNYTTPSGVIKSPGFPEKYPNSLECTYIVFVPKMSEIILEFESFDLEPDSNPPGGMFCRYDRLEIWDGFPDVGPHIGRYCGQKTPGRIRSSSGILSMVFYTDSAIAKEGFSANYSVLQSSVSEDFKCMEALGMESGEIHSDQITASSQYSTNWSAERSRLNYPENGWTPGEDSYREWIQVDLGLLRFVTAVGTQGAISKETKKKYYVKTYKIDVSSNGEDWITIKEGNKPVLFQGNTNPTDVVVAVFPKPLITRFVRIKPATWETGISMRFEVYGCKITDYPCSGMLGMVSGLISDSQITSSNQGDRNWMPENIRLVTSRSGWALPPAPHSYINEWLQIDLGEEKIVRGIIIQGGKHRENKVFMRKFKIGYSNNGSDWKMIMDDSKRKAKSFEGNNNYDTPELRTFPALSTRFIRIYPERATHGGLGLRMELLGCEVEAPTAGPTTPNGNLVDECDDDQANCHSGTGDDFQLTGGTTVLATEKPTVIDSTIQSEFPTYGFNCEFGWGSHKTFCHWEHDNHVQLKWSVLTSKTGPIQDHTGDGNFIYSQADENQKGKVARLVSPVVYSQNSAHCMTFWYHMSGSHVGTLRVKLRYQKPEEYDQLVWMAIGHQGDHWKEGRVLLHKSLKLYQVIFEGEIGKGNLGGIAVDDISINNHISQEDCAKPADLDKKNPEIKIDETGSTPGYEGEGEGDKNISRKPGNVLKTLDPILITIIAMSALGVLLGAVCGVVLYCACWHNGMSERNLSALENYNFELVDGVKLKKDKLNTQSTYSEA
SKN-1 inh: blocks SKN-1 activity in C. elegans; C. elegans VP596 Pgst-4::GFP/RFP ratio, acrylamide-induced, 24 h; inhibition, % at 21.8 µM; 360,000 tested, 0.49% active;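 active = interference check ratio from 0.5 to 1.5 plus GFP to RFP signal ratio inhibition reaching or exceeding a fixed threshold, cut at about 30% in these data, passing the limit was not always enough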
MT1-MMP act inh: blocks activation of human MT1-MMP. HT1080 RFP-PRO-GFP cells, GFP/RFP ratio fluorescence, overnight; percent of plate control window, DMSO zero. GFP/RFP ratio change, % at 20 µM. 360,000 tested, 0.061% active. AID 651647;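 active = GFP/RFP ratio change of at least 30% with cell ATP level not reduced by more than half and red fluorescence within 50% of control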
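Material: RFP-PRO-GFP reporter HT1080 cells. Dosing: single-point 20 µM compound, 1% DMSO. Controls: DMSO and RFP-L50D-GFP cell wells. Timing: cells overnight before dosing, compound overnight, 37 °C, 5% CO2. Measure: GFP/RFP fluorescence ratio.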
MT1-MMP act val: MT1-MMP (human) activation inhibition, single-concentration validation. shares compounds with MT1-MMP act inh. HT1080 RFP-PRO-GFP cells, GFP and RFP fluorescence ratio, overnight. inhibition, % at 20 µM. 200 tested, 10% active. AID 652235;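 active = inhibition of at least 50% in the primary cell screen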
* marks the source's active call; other numbers are inactive results; x = no result given. Rows were chosen to be rich in hits. Some 1.4% of all compounds tested hit in one or more screens of this group.

SMILES	iPSC survival up	CendR NRP1 mod	SKN-1 inh	MT1-MMP act inh	MT1-MMP act val
NS(=O)(=O)c1ccc(NC(=O)c2ccc(S(=O)(=O)N3CCOCC3)o2)cc1	0.0	-4.9	-8.3	3.6	x
COc1ccc(CN2CCN(CC=C(C)C)C(CCO)C2)cc1Cn1cccn1 (stereo not drawn)	3.8	-8.4	5.5	-0.7	x
C[C@H](NC(=O)N1CCn2c1nc1ccccc12)C(=O)NC1CC1	-0.5	9.5	1.0	-1.2	x
O=C(O)c1ccc(N=N/C(=N\Nc2ccc(C(=O)O)cc2)c2ccccc2)cc1	0.6	34.5*	14.2	30.6*	22.8
COc1ccc(NC(=O)c2ccccc2Oc2ccccc2)c(OC)c1	-0.5	6.2	20.0	0.0	x
COc1ccc(N2C(=S)N(C(=O)c3ccccc3)C(=Nc3ccccc3)C2=Nc2ccccc2)cc1	-3.1	6.2	-5.3	1.2	x
CCOCCCNC(=O)C(c1ccc(Cl)cc1)N1CCN(c2ccccc2)CC1 (stereo not drawn)	-2.0	-3.5	5.7	-2.0	x
Cc1cc2ccccc2n1CCNC(=O)C1CC1	-3.2	6.5	46.6*	32.5*	2.4
COc1ccc(F)cc1-c1cc(C(=O)NCc2ccc(C(F)(F)F)cc2)[nH]n1	-0.8	-4.4	2.9	1.1	x
CN(C)CCNC(=O)Cn1c(=O)c2cccn2c2ccc(F)cc21	-0.7	-0.8	-7.7	2.6	x
CN(C)c1ccc(Cc2cc3c(O)ccc(O)c3cc(Cc3ccc(N(C)C)cc3)c2=O)cc1	-0.4	13.4	16.4	32.6*	22.6
COc1ccccc1NC(=O)c1ccc(S(=O)(=O)N(C)c2ccccc2OC)cc1	2.0	-18.1	2.3	34.9*	9.5
COc1ccc2nc(-n3c(O)c(C4=c5ccccc5=NC4=O)[nH]c3=S)sc2c1	-0.3	24.6	-2.8	34.6*	34.4
COc1ccc(N(CC(=O)N2CCc3ccccc3C2)S(C)(=O)=O)cc1OC	-1.1	-3.1	14.5	2.4	x
CC[n+]1c(/C=C/Nc2ccccc2)sc2ccccc21	-1.4	1.6	39.2*	37.6*	40.9
CCN(C)C1CN(Cc2cn(Cc3ccc(OC)cc3)nn2)S(=O)(=O)C1 (stereo not drawn)	1.6	-9.3	-14.0	-3.6	x
COc1ccccc1N=Nc1nc(-c2ccccc2)c(-c2ccccc2)[nH]1	-0.8	-2.8	36.5*	30.7*	31.0
O=C1CSC(=S)N1CC1CCCO1 (stereo not drawn)	2.2	-3.6	2.1	34.7*	1.2
O=S(=O)(Nc1ccc2c3c(cccc13)CC2)c1ccccc1	5.3	10.1	-7.8	-2.7	x
CNc1c(C(=O)O)ccc2c1C(=O)c1ccccc1C2=O	4.3	18.7	15.7	34.3*	26.0
Cc1cccc2c1NC1(CCCC1)CC2C (stereo not drawn)	0.3	0.5	6.1	30.4*	-0.7
CC1CCCC(C)N1C(=O)COC(=O)CNC(=O)c1ccccc1 (stereo not drawn)	-0.4	12.9	8.1	3.6	x
CCO[C@H]1OC(C(=O)NCc2ccccc2)=C[C@@H](c2cn(C(C)=O)c3ccccc23)[C@@H]1CCCO	-1.7	12.1	13.4	-2.2	x
CCOC(=O)c1c2c3c(c(Cl)ccc3[nH]c1=O)C(=O)c1ccccc1-2	-0.3	1.2	7.9	44.2*	22.1
COc1cccc2c1OC[C@@H](CO)[C@H]2N(C)C(=O)Nc1ccc(Cl)cc1Cl	-2.2	-2.8	-6.5	31.5*	13.0
SMILES	iPSC survival up	CendR NRP1 mod	SKN-1 inh	MT1-MMP act inh	MT1-MMP act val
O=S(=O)(O)c1cc(Cl)cc(N=Nc2ccc(O)cc2O)c1O	1.4	-18.0	89.1	62.0*	45.8
O=C(CCN1CCN(c2ccccc2)CC1)N/N=C/c1ccc(O)c(O)c1O	1.7	16.8	4.7	-2.0	x
Cc1cc2ccccc2n1CCNC(=O)C1CCCCC1	5.9	0.3	58.8	38.2*	1.6
Cc1ccc(C2CC(=O)Oc3cc(O)ccc32)cc1 (stereo not drawn)	0.0	-28.3	35.3*	38.0*	16.3
COc1ccc(-c2noc(C(=O)NCc3ccccc3Cl)n2)cc1OC	1.2	-0.4	-8.3	3.0	x
O=C(NCCCN1CCN(c2ccccc2F)CC1)Nc1ccc(F)cc1	-2.7	-9.6	26.1	4.1	x
O=C1CCC(C(=O)OCc2nnc(-c3ccc(Cl)cc3)o2)=NN1	-0.1	6.6	14.4	-1.0	x
CC(C)(C)c1ccc(OCCNC(=O)c2ncn[nH]2)cc1	-3.5	2.3	-14.1	36.2*	4.8
COc1ccc(C(=O)NCCS(=O)(=O)N2CCc3ccccc3C2)c(OC)c1	-0.1	0.5	13.3	1.0	x
COc1ccc(CNC(=O)CN2C(=O)C(C)N(c3ccc(C)cc3)C2=O)cc1 (stereo not drawn)	1.1	-6.7	-3.1	1.8	x
CC(C)Oc1ccc(F)cc1-c1cc(C(=O)Nc2ccccc2)[nH]n1	-2.9	4.0	2.1	-0.6	x
